ChEMBL document CHEMBL1138107, “Novel non-nucleobase inhibitors of Staphylococcus aureus DNA polymerase IIIC” (Bioorg Med Chem Lett, 2006)
Converted amounts (≈) assume the structure as drawn. The source made the active and inactive calls. The calls are words filed in the database; no cut-off is given here.

Legend:
[1] = target: T1, DNA polymerase III PolC-type (Staphylococcus aureus) (UniProt P0C1P9); assay: Inhibition of DNA polymerase3C from Staphylococcus aureus at 100 uM
T1 sequence (whole entry): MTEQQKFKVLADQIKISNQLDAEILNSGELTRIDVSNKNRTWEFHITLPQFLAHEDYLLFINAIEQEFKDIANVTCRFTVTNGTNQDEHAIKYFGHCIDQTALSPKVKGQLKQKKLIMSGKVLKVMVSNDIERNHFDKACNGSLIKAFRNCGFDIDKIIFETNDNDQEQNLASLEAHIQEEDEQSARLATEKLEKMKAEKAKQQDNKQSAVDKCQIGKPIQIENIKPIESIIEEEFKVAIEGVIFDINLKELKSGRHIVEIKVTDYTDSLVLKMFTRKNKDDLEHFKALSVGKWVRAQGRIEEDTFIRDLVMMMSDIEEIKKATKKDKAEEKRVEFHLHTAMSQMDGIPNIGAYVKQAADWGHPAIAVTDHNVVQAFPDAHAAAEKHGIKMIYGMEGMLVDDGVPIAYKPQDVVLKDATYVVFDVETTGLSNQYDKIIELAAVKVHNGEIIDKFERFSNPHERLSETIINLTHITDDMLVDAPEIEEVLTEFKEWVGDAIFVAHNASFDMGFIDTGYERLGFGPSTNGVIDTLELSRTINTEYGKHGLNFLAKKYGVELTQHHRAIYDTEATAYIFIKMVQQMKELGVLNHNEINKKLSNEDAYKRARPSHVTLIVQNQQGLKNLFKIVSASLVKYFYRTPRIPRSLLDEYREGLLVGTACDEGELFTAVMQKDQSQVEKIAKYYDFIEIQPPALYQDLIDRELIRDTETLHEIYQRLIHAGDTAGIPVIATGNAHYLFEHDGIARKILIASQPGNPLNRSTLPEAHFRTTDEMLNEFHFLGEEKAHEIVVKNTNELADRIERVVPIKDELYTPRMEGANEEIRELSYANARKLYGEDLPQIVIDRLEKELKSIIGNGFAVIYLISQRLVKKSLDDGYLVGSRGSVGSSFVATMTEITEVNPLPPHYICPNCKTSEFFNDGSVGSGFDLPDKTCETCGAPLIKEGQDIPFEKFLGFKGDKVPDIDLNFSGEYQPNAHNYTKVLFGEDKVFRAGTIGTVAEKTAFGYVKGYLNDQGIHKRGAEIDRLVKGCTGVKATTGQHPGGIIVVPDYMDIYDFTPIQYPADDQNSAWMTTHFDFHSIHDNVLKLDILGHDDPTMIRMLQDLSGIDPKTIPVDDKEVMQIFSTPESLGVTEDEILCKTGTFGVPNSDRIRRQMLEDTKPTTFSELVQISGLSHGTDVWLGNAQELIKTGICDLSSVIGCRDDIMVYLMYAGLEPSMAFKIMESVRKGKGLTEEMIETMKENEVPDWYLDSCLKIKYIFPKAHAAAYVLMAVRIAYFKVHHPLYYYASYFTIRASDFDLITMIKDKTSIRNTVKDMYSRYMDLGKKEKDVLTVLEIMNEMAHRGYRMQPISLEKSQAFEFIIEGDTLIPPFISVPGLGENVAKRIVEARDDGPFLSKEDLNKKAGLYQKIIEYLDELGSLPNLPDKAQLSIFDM
Procedure, shortened: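 PolC oligonucleotide-primed incorporation of [³H]dTTP was run with 125 ng purified enzyme for 30 min at 37 °C. It was quenched with EDTA, filter-bound on DE81 and counted by liquid scintillation. Compounds were screened in triplicate at 10, 50 and 100.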

[2] = target: T2, DNA polymerase III PolC-type (Staphylococcus aureus, UniProt P0C1P9); assay: Inhibition of DNA polymerase3C from Staphylococcus aureus
T2 sequence (P0C1P9 whole entry): T1 sequence (whole entry)
Procedure, shortened: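 Purified PolC (125 ng) started the reaction with a double-stranded oligonucleotide substrate, dATP, dCTP, low dGTP and [³H]dTTP (1 Ci/mmol) in Tris-HCl pH 7.5 buffer with glycerol, EDTA, DTT, IgG and 8 mM MgCl₂. Incubation was 30 min at 37 °C, stopped with 20 mM EDTA, then spotted on DE81 filters, washed and counted by scintillation. IC50 came from a 12-point, roughly 2-fold serial dilution, run in triplicate.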

Staphylococcus aureus [3] = assay: Antimicrobial activity against Staphylococcus aureus (RN4220); type: functional
HeLa = assay: Cytotoxicity against HeLa cell line by MTS assay; type: functional, cell-based; details: Homo sapiens
Procedure, shortened: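 HeLa cells (2 × 10⁴/well) in DMEM with 1% bovine growth serum were exposed to compound at 100, 50, 25 and 12.5 for 18 h at 37 °C under 5% CO₂. Viability was read as MTS reduction to formazan, by absorbance at 490 nm.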

Staphylococcus aureus [4] = assay: Antimicrobial activity against Staphylococcus aureus (RN4220) in presence of 50% of human serum; type: functional
Staphylococcus aureus [5] = assay: Inhibition of DNA replication utilizing Staphylococcus aureus replication proteins in presence of reduced dATP concentrations; type: functional, organism-based
Procedure, shortened: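 The replication assay used a singly primed circular ssM13 template copied by S. aureus PolC, with β clamp, δδ′/τ clamp loader and SSB. [³H]dTTP incorporation was measured in streptavidin-coated scintillation plates, with the dATP concentration reduced to sensitize the assay to dATP analogs.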

Hepatocyte = assay: Cytotoxicity against human hepatocytes by measure of ATP production at 100 uM; type: functional, cell-based
Procedure, shortened: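 Cryopreserved primary human hepatocytes (1 × 10⁴/well) in Krebs–Henseleit buffer were incubated with compound at 100, 50, 25 and 12.5 for 2 h at 37 °C under 5% CO₂. ATP content was then measured by luminescence after adding luciferin and luciferase.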

Compound	inhibition [1] [%]	IC50 [2] [µM]	MIC (Staphylococcus aureus [3]; read-out: MIC) [µg/mL]	Activity (HeLa)	MIC (Staphylococcus aureus [4]) [µg/mL]	IC50 (Staphylococcus aureus [5]) [µM]	Activity (Hepatocyte)	MIC (Staphylococcus aureus [3]) [µg/mL]
Oc1nc(Nc2ccc3c(c2)CCC3)nc(O)c1Cc1ccccc1	90	37	8 (≈ 24 µM)	Not toxic				
C=CCc1c(O)nc(Nc2ccc3c(c2)CCC3)nc1Cl	53		1 (≈ 3.31 µM)	Not toxic	> 128			
COC(=O)c1ccc(OCCCc2c(O)nc(Nc3ccc4c(c3)CCC4)nc2O)cc1	74		64 (≈ 147 µM)	Not toxic				
Oc1nc(Nc2ccc3c(c2)CCC3)nc(O)c1CCCN1CCCCC1	69		128 (≈ 347 µM)	Not toxic				
CCCc1cnc(Nc2ccc3c(c2)CCC3)nc1O	7		> 128	Not toxic	> 128			
Oc1nc(Nc2ccc3c(c2)CCC3)nc(O)c1CCOc1ccccc1	74		16 (≈ 44 µM)	Not toxic				
CCc1cc(Nc2nc(N)c(CCCc3ccccc3)c(O)n2)ccc1C	12		> 128	Not toxic	> 128	7.9		
C=CCc1c(O)nc(Nc2ccc3c(c2)CCC3)nc1O	65		16 (≈ 56.5 µM)	Not toxic	> 128		inactive	
C=CCc1c(O)nc(Nc2ccc3c(c2)CCC3)nc1OC	33		128 (≈ 430 µM)	Not toxic	> 128			
O=C(O)c1ccc(OCCCc2c(O)nc(Nc3ccc4c(c3)CCC4)nc2O)cc1	90		> 128	Not toxic				
C=CCc1c(Cl)nc(Nc2ccc3c(c2)CCC3)[nH]c1=O		2.3						
COc1cc(C#N)ccc1OCCCc1c(O)nc(Nc2ccc3c(c2)CCC3)nc1O	95	3	16 (≈ 37 µM)	Not toxic			inactive	
C=CCCCc1c(O)nc(Nc2ccc3c(c2)CCC3)nc1O	89		16 (≈ 51.4 µM)	Not toxic				
Nc1nc(Nc2ccc3c(c2)CCC3)nc(O)c1Cc1ccccc1	17		> 128	Not toxic	> 128	> 100		
Nc1nc(Nc2ccc3c(c2)CCC3)nc(O)c1CCCc1ccccc1	-0		> 128	Not toxic	> 128	> 100		
C=CCc1c(N)nc(Nc2ccc(C)c(CC)c2)nc1O	32		8 (≈ 28.1 µM)	Not toxic	32	7.7		
CCc1cc(Nc2nc(O)c(Cc3ccccc3)c(O)n2)ccc1C	94	4	8 (≈ 23.9 µM)	Not toxic			inactive	
COc1cc(OCCCc2c(O)nc(Nc3ccc4c(c3)CCC4)nc2O)ccc1[N+](=O)[O-]	72		8 (≈ 17.7 µM)	Not toxic				
O=c1[nH]c(Nc2ccc3c(c2)CCC3)nc(O)c1CCCOc1ccc([N+](=O)[O-])cc1		2.6						
C=CCc1c(N)nc(Nc2ccc(C)c(CC)c2)[nH]c1=O		164						
CCc1cc(Nc2nc(N)cc(O)n2)ccc1C	36	104		Not toxic	32	28		16 (≈ 65.5 µM)
C=CCc1c(O)nc(Nc2ccc(C)c(CC)c2)[nH]c1=O		7.7						
